Reference: ChEMBL document CHEMBL1153389, “Identification of novel antibacterial peptides by chemoinformatics and machine learning” (2009)

Tested on: Pseudomonas aeruginosa
Test: Antimicrobial activity against Pseudomonas aeruginosa H1001 expressing luciferase gene assessed as ratio antimicrobial IC50 for drug to Bac2A peptide by luminescence assay
Assay type: functional
How it was run: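 Peptides are made by SPOT synthesis on cellulose, cleaved, and the spots placed in plate wells. Overnight P. aeruginosa H1001 (fliC::luxCDABE) is diluted 1:500 in 100 mM Tris-HCl pH 7.3 with 20 mM glucose and added to the wells. After 30 min, serial dilutions (8 rows) are made. Luminescence is read at 4 h. IC50 is taken from a sigmoid fit and expressed relative to Bac2A run in the same series.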

Compound | Ratio IC50
H-IRWWKRWWR-OH | 0.21
H-IWIWRKLRW-OH | 0.46
H-GKRVWGRGR-OH | 8.2
H-NKTGYRWRN-OH | 8.33
H-YQRLFVRIR-OH | 25
H-RRRKTWYWW-OH | 0.32
H-KNRGRWFSH-OH | 9.79
H-WKRWRWIRW-OH | 0.28
H-RRMGNGGFR-OH | 8.71
H-RKWWRWWRW-OH | 0.31
H-KRWWIRWWR-OH | 0.21
H-KWWLVWKRK-OH | 0.23
H-KRWLTWRFR-OH | 0.54
H-RWRWWKRWY-OH | 0.2
H-ATRKGYSKF-OH | 25
H-GRQISWGRT-OH | 8.04
H-GVRSWSQRT-OH | 8.5
H-RVRWWKKRW-OH | 0.27
H-WVKVWKYTW-OH | 5.64
H-WIRKRSRIF-OH | 3.39
H-KWWRWWRKW-OH | 0.2
H-VLVKKRRRR-OH | 12.48
H-KRWRWWRWW-OH | 0.28
H-IRRIVRRKI-OH | 11.15
H-KRWWWVWKR-OH | 0.36
H-LRFILWWKR-OH | 0.88

Compound | Ratio IC50
H-RRWFVKWWY-OH | 0.52
H-KRWWKWIRW-OH | 0.04
H-RWWLKIRKW-OH | 0.18
H-WRWYWWKKR-OH | 0.22
H-AMLGGRQWR-OH | 6.75
H-WHYRSQVGR-OH | 6.65
H-WHGVRWWKW-OH | 2.5
H-RKIWWWRIR-OH | 0.59
H-GKFYKVWVR-OH | 1.21
H-VSGNWRGSR-OH | 8.54
H-RWILWWWRI-OH | 25
H-RGRRQIGKF-OH | 8.51
H-KRWWIWRIR-OH | 0.35
H-KRWWRKWWR-OH | 0.15
H-KRWWWWWKR-OH | 0.22
H-KFWWWNYLK-OH | 1.81
H-RRKWWWRWW-OH | 0.27
H-AWKIKKGRI-OH | 3.59
H-GRIGGKNVR-OH | 9.12
H-RVFVKIRMK-OH | 0.72
H-KRWVWYRYW-OH | 0.54
H-RRMKKLRRK-OH | 4.22
H-RWRWKRWWW-OH | 0.25
H-RVWRNGYSR-OH | 10.24
H-IRKKRRRWT-OH | 6.59
H-RKVRWKIRV-OH | 0.32

Compound | Ratio IC50
H-FMWVYRYKK-OH | 1.51
H-RVKTWRVRT-OH | 5.66
H-KKRWLWWWR-OH | 0.3
H-IWKRWRKRL-OH | 0.33
H-GSRRSVWVF-OH | 2.3
H-RLVHWIRRV-OH | 2.62
H-RRRKWWIWW-OH | 0.18
H-RWWRKWWIR-OH | 0.24
H-WRWWWKKWR-OH | 0.19
H-KWWKIWWKR-OH | 0.2
H-MINRVRLRW-OH | 2.77
H-RWRIKRWWW-OH | 0.12
H-RKWMGRFLM-OH | 4.38
H-RGRTSNWKM-OH | 7.07
H-TRGWSLGTR-OH | 12.15
H-GRRVMNQKR-OH | 9.83
H-RSGKKRWRR-OH | 6.5
H-IRRRKWWWW-OH | 0.21
H-WVRFVYRYW-OH | 2.15
H-HGVWGNRKR-OH | 7.95
H-RNKFGGNWR-OH | 25
H-IRKWRRWWK-OH | 0.41
H-GWKILRKRK-OH | 2.74
H-RWRGIVHIR-OH | 4.93
H-WRFKVLRQR-OH | 7.08
H-RKRWLWRWW-OH | 0.25

Compound | Ratio IC50
H-IWKRWWRRW-OH | 0.24
H-RRWWMRWWV-OH | 0.33
H-GSRRFGWNR-OH | 8.1
N=C(N)NCCC[C@H](NC(=O)[C@H](CCCCN)NC(=O)[C@H](CCCNC(=N)N)NC(=O)[C@@H](N)CCCNC(=N)N)C(=O)N[C@@H](Cc1c[nH]c2ccccc12)C(=O)N[C@@H](Cc1c[nH]c2ccccc12)C(=O)N[C@@H](Cc1c[nH]c2ccccc12)C(=O)N[C@@H](Cc1c[nH]c2ccccc12)C(=O)N[C@@H](Cc1c[nH]c2ccccc12)C(=O)O | 0.43
H-IRMWVKRWR-OH | 0.61
H-RWRRWKWWW-OH | 0.4
H-RWWIRKWWR-OH | 0.21
H-RQNGVWRVF-OH | 8.26
H-KRRRIWWWK-OH | 0.4
H-GRNGWYRIN-OH | 10.74
H-SSGVRWSWR-OH | 8.16
H-RRVQRGKWW-OH | 6.3
H-KNNRRWQGR-OH | 6.45
H-KIRRKVRWG-OH | 10.55
H-WRWRWWKRW-OH | 0.28
H-RIWYWYKRW-OH | 0.36
H-RWFRWWKRW-OH | 0.26
H-LVFRKYWKR-OH | 0.99
H-RWIGVIIKY-OH | 2.24
H-IRGRIIFWV-OH | 0.44
H-FVVMKRIVW-OH | 5.38
H-RRIWRWWWW-OH | 0.68
H-IRRRWWWIV-OH | 0.23
H-RRWWHLWRK-OH | 0.38
H-TRKVWWWRW-OH | 0.76
H-HYKFQRWIK-OH | 2.79

Compound | Ratio IC50
H-RWMVSKIWY-OH | 25
H-KWRRWKRWW-OH | 0.15
H-SFNWKRSGK-OH | 25
H-RLKKVRWWW-OH | 0.34
H-KRWWWWRFR-OH | 0.24
H-RRRWWWIIV-OH | 0.85
H-WGKRRGWNT-OH | 7.91
H-GRMRLWNGR-OH | 7.91
H-LRWRWWKIK-OH | 0.26
H-FVWQKGTNR-OH | 11.3
H-WKRWKWWKR-OH | 0.25
H-KRKLIRWWW-OH | 0.23
H-RWLVLRKRW-OH | 0.53
H-IVVRVWVVR-OH | 3.5
H-ASKRVGVRN-OH | 8.17
H-RWWRWRKWW-OH | 0.28
H-ARGRWINGR-OH | 7.24
H-INRKRRLRW-OH | 4.25
H-RKRTKVTWI-OH | 5.11
H-RHWKTWWKR-OH | 0.95
H-RWRIKFKRW-OH | 0.26
H-RWRRKWWWW-OH | 0.39
H-RRRKWWIWG-OH | 0.57
H-RWYRKRWSW-OH | 0.7
H-WGGHKRRGW-OH | 6.19
H-WRWWKWWRR-OH | 0.23

Compound | Ratio IC50
H-WGRTRWSSR-OH | 9.64
H-RIKVIWWWR-OH | 0.51
H-ATWIWVFRR-OH | 4.88
H-SKNVRTWRQ-OH | 7.06
H-VKRYYWRWR-OH | 1.23
H-NRRNGQMRR-OH | 8.41
H-RIKRWWWWR-OH | 0.31
H-KRFWIWFWR-OH | 3.04
H-ANRWGRGIR-OH | 10.8
H-AGGMRKRTR-OH | 25
H-RRIRRVRWG-OH | 8.22
H-RGKYIRWRK-OH | 3.83
H-RVWFKRRWW-OH | 0.26
H-KIWWWWRRR-OH | 0.21
H-GRRWGMGVR-OH | 7.75
H-RRFKKWYWY-OH | 0.26
H-WGRGGWTNR-OH | 25
H-WRNRKVVWR-OH | 6.79
H-WRRWWKWWR-OH | 0.23
H-AFRGSRHRM-OH [AFRGSRHRM] | 11.36
H-KKRWVWVIR-OH | 0.35
H-GVRVQRNSK-OH | 25
H-KRWWKWWRR-OH | 0.13
H-IRQWWRRWW-OH | 0.5
H-GGRGTRWHG-OH | 8.6
H-KRKIWWWIR-OH | 0.28

Compound | Ratio IC50
H-IKWWWRMRI-OH | 0.39
H-GRTMNGRW-OH | 6.93
H-ILRVISKRR-OH | 25
H-GIKWRSRRW-OH | 1.06
H-RWKMWWRWV-OH | 0.24
H-VRIVRVRIR-OH | 2.22
H-GWNTMGRRW-OH | 6.32
H-WSQNVRTRI-OH | 5.71
H-IRRRKKRIK-OH | 6.42
N=C(N)NCCC[C@H](NC(=O)[C@H](CCCNC(=N)N)NC(=O)[C@@H](N)CCCNC(=N)N)C(=O)N[C@@H](Cc1c[nH]c2ccccc12)C(=O)N[C@@H](Cc1c[nH]c2ccccc12)C(=O)N[C@@H](Cc1c[nH]c2ccccc12)C(=O)N[C@@H](Cc1c[nH]c2ccccc12)C(=O)N[C@@H](Cc1c[nH]c2ccccc12)C(=O)N[C@@H](Cc1c[nH]c2ccccc12)C(=O)O | 1.82
H-ARGKSIKNR-OH | 8.35
H-KFRKRVWWW-OH | 0.3
H-SWYRTRKRV-OH | 6.66
H-QRNKGLRHH-OH | 8.76
H-WHGGQKWRK-OH | 8.5
H-GMRRWRGKN-OH | 6.05
H-RWRWWIKII-OH | 0.46
H-IKRVKRRKR-OH | 2.93
H-GGIRRLRWY-OH | 1.16
H-GWGGKRRNF-OH | 7.38
H-RWKIFIRWW-OH | 1.82
H-KKSKQLWKR-OH | 3.23
H-IKRWWWRRW-OH | 0.22
H-NQKWSGRRR-OH | 7.97
